The source of these data is the EternaBench riboswitch data.

In the series the test system is MS2 coat protein. The series is described as follows: apparent Kd, MS2 coat protein; higher = weaker binding; RNA-MaP array; FMN 200 µM where present. The method, boiled down: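 Green signal from SNAP-549-labelled MS2 coat protein was normalised to red-channel RNA signal and to the median Fmax of control clusters. The protein was titrated from 0.7 or 1.5 nM, doubling to 3 µM, without and then with constant ligand, over designs transcribed by stalled E. coli RNA polymerase on Illumina sequencing-chip clusters, in 100 mM Tris-HCl pH 7.5, 80 mM KCl, 4 mM MgCl2, BSA, DTT, yeast tRNA and Tween-20. The apparent Kd is the median of filtered per-cluster binding-curve fits.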

Where [1] appears, read: designed as: ON switch for flavin mononucleotide, no ligand.
Where [2] appears, read: ligand present: flavin mononucleotide, designed as: ON switch for flavin mononucleotide.
The mark [3] stands for this setting: designed as: OFF switch for flavin mononucleotide, no ligand.
[4] abbreviates: ligand present: flavin mononucleotide, designed as: OFF switch for flavin mononucleotide.

As for “CAGCGAUAGCUGAACAAUCUAUCUGAGGAUAUUCAGAAUAAACAUGAGGAUCACCCAUGUAAUUGGGAGAAGGCAGAUAGAUUG”, the apparent Kd – broadly, the concentration giving half-maximal binding under the conditions of the assay – came to 9.19 nM under setting [1] and 5.48 nM under setting [2].
For “AACCAACAUGAGGAUCACCCAUGUCAACCCAAGCGAGGAUAUCCGAGAAUAACAAUGGGAGGAGAAGGCGCGACCU” the same measures were 73.4 nM and 55.6 nM.
In the case of “CAAAUCUGAGGAUAUCGAUUUUUGUACAUGAGGAUCACCCAUGUCCUUUUUAUUAAAUCCCGAGAAGGCAGUGUAU”, the “apparent Kd” value by setting is: under setting [3], 27.1 nM; under setting [4], 31.2 nM.
For “CGAGGAGGAGUGAGGAUAUCGUGUUCGAAAGAACGUGAGAAGGCACAUGAGGAUCACCCAUGUGAUACUUUUCG”, the “apparent Kd” value stood at 13.6 nM under setting [3] and 28.8 nM under setting [4].
The like results for “GUUAAUUAGUGAGGAUAUACAGAAAUUAAAACUGUAGAAGGCACAUUCCUCAAGACAUGAGGAUCACCCAUGUGAUAAUAAGAU” were, in that order, 35.2 nM and 127 nM.
For “CAUAAACAUGAGGAUCACCCAUGUGAGGAUAUGAUAUUACUAGGACGGCUGUAAUCAAUCAGAAGGCACAUCUU” the same measures were 18.5 nM and 37.5 nM.
The like results for “UGGGAUGGCUAGAAGGCUCCUUAUACUACAGGGAGAGGAUAUGGCACAUGAGGAUCACCCAUGUGUACCUGUAGGUGAUCCACA” were, in that order, 113 nM and 108 nM.
As for “UGUGUGAGACAGGAUAUGCCAGAUGUAUUACUGGUAGAAGGGUCUACAUGAGGAUCACCCAUGUGGCCGGCCGG”, the “apparent Kd” value was found to be 27.1 nM under setting [3] and 61.8 nM under setting [4].
The like results for “CUGUUUGUAGGAUAUACAUGCGGAACCCUCUUCAUGGAAAGACAUGAGGAUCACCCAUGUAGAAGGAUGAAGAG” were, in that order, 19.7 nM and 17.9 nM.
The like results for “CCUAUGUGAGGAUAUGGUGUUGGCCACAGGGAAAAGGUCCUCCAGAAGGCACAUGAGGAUCACCCAUGUCGUGA” were, in that order, 84.6 nM and 158 nM.
For the sequence “GACACUAUGUUUGUCAGAUAGAGAGAGGAUAUGGGUCAUGAGACAUGAGGAUCACCCAUGUAUAAUCAGAAGGCUCGAGUACGA”, the “apparent Kd” value runs as follows: under setting [1], 19.1 nM; under setting [2], 13.7 nM.
For “GGCCAAGUCGAGAAGGCCGGUAGACAUGAGGAUCACCCAUGUAGUGCGUGGAGGAUAUUGAAUGGGUGGCGUAGGACCUGCGUU” the same measures were 106 nM and 18.6 nM.
Regarding “UGAACGUUAGGAUAUACAUGAGGAUCACCCAUGUGUUAUGAGCAAUCAUCGAUAUGUUGUAGAAGGAACGCGCG”, the “apparent Kd” value by setting is: under setting [3], 24.9 nM; under setting [4], 26.3 nM.
For the sequence “CGGCCCGAUCGAGGAUAUAAGUCUAGGACAUGAGGAUCACCCAUGUAUGUCUUAGAAGGCGAUCGGGCCAGCCUGUUACAGGCA”, the “apparent Kd” value was found to be 28.5 nM under setting [1] and 6.43 nM under setting [2].
In the case of “UGCUACGUUUCGUAGCAGUGUCAUCGAGAAGGCCCUGACAUGAGGAUCACCCAUGUUGUUACAUGGGAGGAUAUCGAUGAUACU”, the “apparent Kd” value under setting [1] turned out to be 12.4 nM and the “apparent Kd” value under setting [2] was 5.09 nM.
The like results for “UUAAUAAUACAAGGAUAUCAAUUGUUCUUAAGACAUACAUGAGGAUCACCCAUGUUAAUAUAUGUUGAGAAGGUGUAUUUUCAG” were, in that order, 35.7 nM and 26.7 nM.
For the sequence “CUUUGAUGAGGAUAUCGAGGUUAGUACAUGAGGAUCACCCAUGUUAUCCAGGUGUCGGUUCGAGAAGGUAUUGGAC”, the “apparent Kd” value by setting is: under setting [3], 16.7 nM; under setting [4], 18.5 nM.
With “CUGCCUACAUGAGGAUCACCCAUGUCUGGCGAAAGAGUUCAGUAGGAUAUGAGAUUGGGUAAUCAUCAGAAGGGCUGGCAAAAG”, the “apparent Kd” value under setting [1] was 37.5 nM and the “apparent Kd” value under setting [2] came to 14.2 nM.
Take “ACAACAAAGUGAGGAUAUACAUAAUUCAUAACUGUAGAAGGCACAAACCUCAAUACAUGAGGAUCACCCAUGUUAUAUAUCUAA”: the “apparent Kd” value is, setting by setting: under setting [3], 34.8 nM; under setting [4], 38.5 nM.
The like results for “CCGGAUUAGGAGGAUAUAGGAGUCGAUAGACACCUAGAAGGCCUAACAUGAGGAUCACCCAUGUGUCCUACCGG” were, in that order, 21.9 nM and 90.8 nM.
For “GUGUUUGAUGAGGAUAUCGAUGUGGGUACAUAGCGAGAAGGCAUUACAUGAGGAUCACCCAUGUAGUGUGGGUU” the same measures were 25 nM and 56.7 nM.
For “CACCGUUAGAGAGGAUAUCGUACAUGAGGAUCACCCAUGUAAUAAAUGAGAAUUUCGGAUGUAUGCGAGAAGGCUCGAAUCGGC” the same measures were 53.4 nM and 40.7 nM.
Consider “CUCAUUAACAUGAGGAUCACCCAUGUUGGCCAGUCUCACACCAGAAGGCCCGUUGAGCACAGCAGGGAGGAUAUGGGUGACAUA”, for which the “apparent Kd” value runs as follows: under setting [1], 309 nM; under setting [2], 211 nM.
For the sequence “GGUGGACAUGAGGAUCACCCAUGUGAGGAUAUCGGCUGGCUAGCGGCGGACGGCUGCUCGAGAAGGCGCAUUGU”, the “apparent Kd” value came to 90.6 nM under setting [3] and 137 nM under setting [4].
With “CGAUGACACAGUCAUCCAAUACGAACAUGAGGAUCACCCAUGUAGGAUAUGCUACUCAAAGAGUAGCAGAAGGACAUGUGCCUU”, the “apparent Kd” value was 38.4 nM under setting [3] and 159 nM under setting [4].
As to “CACUCAGGCACAUGAGGAUCACCCAUGUCCCGGAAGCCGAGACAGGAUAUGUGCCUCGAAUGUGCACAGAAGGGUCUACUAUGU”, the “apparent Kd” value under setting [1] turned out to be 374 nM and the “apparent Kd” value under setting [2] turned out to be 264 nM.
With “UAUAUAUAGUAAGGAUAUGUAUUUCUUUUAUAAACAGAAGGUACUGACAUGAGGAUCACCCAUGUUUUAGUGUGGGCAUGUAGA”, the “apparent Kd” value runs as follows: under setting [3], 81.2 nM; under setting [4], 116 nM.
The like results for “GGAUAGGACAGAGGAUAUACGUGCUAGAGAUACUAGCAAAAUUUCGUCACAUGAGGAUCACCCAUGUAGAAGGCUGUCCUAUCG” were, in that order, 5.02 nM and 7.65 nM.
For “AACAAACGCCUAGGAUAUCAUACUCGAGCGGUCUGAGAAGGAGGCAAGCUUGGGUCCUCAGCACAUGAGGAUCACCCAUGUAAG” the same measures were 303 nM and 57.2 nM.
For “AUUGUUGUUGUGAGGAUAUCGUUGAUUUUUUGAAACGAGAAGGCACAUGAGGAUCACCCAUGUUAGUUGUUGGU” the same measures were 96.4 nM and 311 nM.
For “UAAUGUGACAUGAGGAUCACCCAUGUAGACAUGGGAAGGUCGUAGGAUAUGCUGAUGAUUUUUUUGCAGAAGGACGUCAAGGAG”, the “apparent Kd” value was 268 nM under setting [1] and 138 nM under setting [2].
On to “GCUUUAGUAUCACAUGUAUUACAUGAGGAUCACCCAUGUUACUAGGAUAUGUAUUAGAAUUUACAACAGAAGGAGUAAGAAUGU”, for which the “apparent Kd” value amounted to 7.49 nM under setting [3] and 8.93 nM under setting [4].
On to “GGUUCGGGAGGAUAUGUUUUUUUUUACAUGAGGAUCACCCAUGUUUUUGUGUUUUUUUUCAUAGAAGGUUUGGGCC”, for which the “apparent Kd” value is 39 nM under setting [3] and 39.3 nM under setting [4].
For the sequence “AGCAUGUUUGGGUAACCUGGCACAUGAGGAUCACCCAUGUGACAGGAUAUCGACGUAGAUGGCGACGAGAAGGGUCCGAUGGGU”, the “apparent Kd” value by setting is: under setting [3], 5.78 nM; under setting [4], 7.01 nM.
In the case of “GCUGACGAUGUAGGAUAUCAGUAUAAUAAAUACUGAGAAGGACAUGAGGAUCACCCAUGUCUCCAACGUCAGCAGAGGAAACUC”, the “apparent Kd” value by setting is: under setting [3], 15.9 nM; under setting [4], 16.8 nM.
With “GUGGUCAGACAUGAGGAUCACCCAUGUGGAAUAAAUAACAACUAGGAUAUGUAAUAUAGGAUAUAACAGAAGGAGUGAUUGGUG”, the “apparent Kd” value reads like this: under setting [1], 168 nM; under setting [2], 138 nM.
Consider “CCUCAGGCGGAGGAUAUCUAACAACAAUAACAAAGAGAAGGCCGCACAUGAGGAUCACCCAUGUGUAUGGGCCG”, for which the “apparent Kd” value reads like this: under setting [3], 12.4 nM; under setting [4], 22.8 nM.
Regarding “GCCCGGGCUAACAUGAGGAUCACCCAUGUGUUAUACUUAAUAUAGGAUAUGUUUAUACUUUUUGGGCAGAAGGAUGGCCCGGGC”, the “apparent Kd” value under setting [1] was 68.2 nM and the “apparent Kd” value under setting [2] worked out at 61.7 nM.
As to “AAGACGUAAGGAUAUAUUAUGGGACAAUGAAGGAAGAUAAAACAUGAGGAUCACCCAUGUAGAAGGUGCAAAGA”, the “apparent Kd” value is 45.9 nM under setting [3] and 41.5 nM under setting [4].
The like results for “GAGCGAAAGCUCAAUGUCGAUAGCAGAAGGACAUCCUUUAACAUGAAAACAUGAGGAUCACCCAUGUAGGAUAUGCUAUCGACU” were, in that order, 6.66 nM and 7.92 nM.
As for “AAAGUACAUGAGGAUCACCCAUGUCCCAAUGAAUAAGGAUAUACGAAAAUAAAAUAAAAUGUAGAAGGUAUAAUAG”, the “apparent Kd” value runs as follows: under setting [1], 31.6 nM; under setting [2], 27.2 nM.
“CAGUACUGAGGAUAUACAUGAGGAUCACCCAUGUGUUCCAGCUAGGAAUCUAGCAAAAGUAGAAGGCAGUACUG”: the “apparent Kd” value is, setting by setting: under setting [3], 25.9 nM; under setting [4], 449 nM.
The like results for “CCCGGGCCUGUGAGGAUAUCGGGCCCGAAAGGGCCCGAGAAGGCACAUGAGGAUCACCCAUGUAAGGGUUUGGG” were, in that order, 27.4 nM and 19.7 nM.
For “UUUCCUUGUGUGAGGAUAUACUUGUUUGUGUUUUUGUAGAAGGCACAUGAGGAUCACCCAUGUACUCUUUCCUG” the same measures were 35.1 nM and 54.3 nM.
“UUGUUUCGUCAUUAACAUGAGGAUCACCCAUGUAAAGAACCAGAGGAUAUGCAUGUUUGAUUGUAGCAGAAGGCUGAUUGUUGU”: the “apparent Kd” value reads like this: under setting [1], 35.8 nM; under setting [2], 33.4 nM.
With “AGUACUCAAAGAGUACCAAUACGAACAUGAGGAUCACCCAUGUAGGAUAUGCUACUCAAAGAGUAGCAGAAGGACAUGUGCCUA”, the “apparent Kd” value is, setting by setting: under setting [3], 18.2 nM; under setting [4], 82.3 nM.
As for “GGGUACAUCGGAGGAUAUCAUGUAAAUACAUGAGGAUCACCCAUGUCGAUGGAGACAUCGGAGCUUGAGAAGGCCGAUGUACCG”, the “apparent Kd” value is, setting by setting: under setting [1], 36.2 nM; under setting [2], 6.49 nM.
As to “UGUGUGUGGGCAGGAUAUACAUGAAUAUAUAUGAUGUAGUAUGAUGUAACAUGAGGAUCACCCAUGUAGAAGGGCCGGUGUAUG”, the “apparent Kd” value is, setting by setting: under setting [3], 122 nM; under setting [4], 140 nM.
